Source: publication PMC3402649 (Peptides, 2012)
Ends that are not written are not given here. * marks the point of attachment. Octanoyl = CCCCCCCC(=O)*

Assays:
[1] = system: E. coli (ATCC 27325); assay: Agar plate-based bactericidal assay; format: cell-based, Escherichia coli
Method in brief: (§1)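 Bacteria were grown aerobically overnight in BHI broth at 37°C, washed twice in PBS and suspended at 10^5 cells/mL in 10 mM sodium phosphate, pH 6.8. Suspensions were exposed to the test peptide over a range of concentrations for 2 h at 37°C, aerobically. For salt sensitivity, NaCl was added at 0–150 mM, with 25 μg/ml test peptide or 1 μg/ml reference peptide. Samples were diluted in PBS, plated on BHI agar overnight at 37°C and counted for CFU. Survival is expressed as a percentage of untreated; mean ± SD of three independent experiments.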

[2] = system: E. coli; assay: Measurement of zeta-potential of bacteria treated with peptide; set-up: species or system Escherichia coli; conditions: 5 and 20 μg peptide/10^5 bacterial cells, 10 mM NaPi, 20 min, 37°C
Method in brief: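 Overnight E. coli cultures were washed in PBS and resuspended at 10^8 cells/mL in 10 mM sodium phosphate. Cells were added to phosphate buffer containing peptide to give 5 or 20 μg peptide per 10^5 cells, then incubated 20 min at 37°C. Zeta potential was read on a particle sizer/zetasizer, and the mean was computed by the Smoluchowski equation. Values are mean ± SD of three independent experiments.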

[3] = system: P. aeruginosa (ATCC 15692); assay: Agar plate-based bactericidal assay; format: cell-based, Pseudomonas aeruginosa
Method in brief: as §1

[4] = system: E. faecalis (ATCC 29212); assay: Agar plate-based bactericidal assay; format: cell-based, Enterococcus faecalis; conditions: range of ghrelin concentrations tested; data not shown
[5] = LL37 1 μg/ml, 10 mM NaPi pH 6.8 with NaCl 0 to 150 mM, dose-dependent
[6] = physiological NaCl concentration (150 mM) in 10 mM NaPi pH 6.8, AG 25 μg/ml

Row | Substance | effect of NaCl on bactericidal activity (in words) [1, 5] | effect on zeta-potential of E. coli (in words) [2] | effect of NaCl on bactericidal activity (in words) [3, 5] | effect of NaCl on bactericidal activity (in words) [1, 6] | bactericidal effects (in words) [4] | effect of NaCl on bactericidal activity (in words) [3, 6]
1 | LL37 (LLGDFFRKSKEKIGKEFKRIVQRIKDFLRNLVPRTES; Antibacterial peptide LL-37; UniProt P49913 134-170, looked up) [reference compound] | attenuated | increased the zeta-potential of E. coli | attenuated |  |  | 
2 | acylated ghrelin (GSS(Octanoyl)FLSPEHQRVQQRKESKKPPAKLQPR; UniProt Q9UBU3 24-51, looked up) [AG] |  |  |  | decreased | neither AG nor DAG showed significant bactericidal effects | decreased
3 | desacylated ghrelin (GSSFLSPEHQRVQQRKESKKPPAKLQPR; Ghrelin-28 non-acylated; UniProt Q9UBU3 24-51, looked up) [DAG] |  |  |  |  | neither AG nor DAG showed significant bactericidal effects | 
